In the library only some 1.4% were active in any assay of this set; here they are far more common.
ARFGAP1 inhibitor: inhibitors of rat ARFGAP1 GAP activity, primary screen, biochemical, fluorescence polarization, GDP tracer; Arfgap1-stimulated ARF1 GTP hydrolysis, GDP FP detection; ADP-ribosylation factor GTPase-activating protein 1 (Rattus norvegicus), Q62848; AID 651572, 2012; inhibition, % at 16.5 µM; actives 0.26% (n = 360,000);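 active = inhibition above a per-plate limit, mean inhibition of low control wells plus 3 SD, cut at about 25% in these data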;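 also: 0% = DMSO wells with enzyme and 100% = wells lacking Arfgap1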
Target sequence (Q62848 1-136 limits assumed): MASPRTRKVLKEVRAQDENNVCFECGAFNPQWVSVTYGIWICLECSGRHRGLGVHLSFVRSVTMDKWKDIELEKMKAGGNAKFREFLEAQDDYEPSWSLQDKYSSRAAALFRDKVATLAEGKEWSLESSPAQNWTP
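material = rat Arfgap1 catalytic domain, aa 1-136 | also added = human ARF1(Δ1-17)-GTP substrate | compound dosing = one concentration, 16.5 µM, DMSO 1.26% | times = GTP hydrolysis reaction 2 h at 25 °C | measured by = FP, GDP Alexa 633 tracer displaced from anti-GDP antibody, 620/688 nm | evaluation = percent inhibition of Arfgap1-stimulated GTP hydrolysis | replication = single well per compound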
MsrA inh: bovine MsrA enzyme inhibitors, primary screen, biochemical, absorbance, HTS | purified bovine MsrA, absorbance read-out | inhibition, % at 15.5 µM | actives 0.75% (n = 360,000) | AID 651718, 2012;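 also: 0% = vehicle wells with enzyme and 100% = reference inhibitor wells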
MsrA act: bovine MsrA enzyme activators, primary screen, biochemical, absorbance, HTS. Methionine sulfoxide reductase A (Bos taurus). purified bovine MsrA, absorbance read-out. activation, % at 10.6 µM. actives 0.3% (n = 360,000). AID 602163, 2012; in the data active = activation above about 7.5%;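 also: 0% = vehicle and 100% = reference activator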
ASAP1 inh: inhibitors of human ASAP1 ArfGAP activity, primary screen, biochemical, fluorescence polarization; Arf-GAP with SH3 domain, ANK repeat and PH domain-containing protein 1 (Homo sapiens), …; ASAP1-stimulated ARF1 GTP hydrolysis, GDP FP detection; inhibition, % at 16.5 µM; actives 0.19% (n = 360,000); in the data active = inhibition above about 25%;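 also: 0% = vehicle with enzyme and substrate and 100% = no enzyme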
Target sequence (Q9ULH1 325-724 limits assumed): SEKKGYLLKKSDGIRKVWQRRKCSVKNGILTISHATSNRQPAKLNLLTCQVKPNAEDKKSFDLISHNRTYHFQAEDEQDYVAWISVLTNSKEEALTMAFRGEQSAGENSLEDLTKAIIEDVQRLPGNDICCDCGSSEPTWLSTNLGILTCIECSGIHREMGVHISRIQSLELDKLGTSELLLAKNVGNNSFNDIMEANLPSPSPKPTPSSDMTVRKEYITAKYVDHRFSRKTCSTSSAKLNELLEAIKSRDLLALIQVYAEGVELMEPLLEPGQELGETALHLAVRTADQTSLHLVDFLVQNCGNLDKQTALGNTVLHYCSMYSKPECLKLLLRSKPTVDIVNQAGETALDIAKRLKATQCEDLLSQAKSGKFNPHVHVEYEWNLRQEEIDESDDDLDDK
MsrA inh confirm: bovine MsrA inhibitors, retest, confirmation, biochemical, absorbance, HTS; shares compounds with MsrA inh; purified bovine MsrA, absorbance read-out; inhibition, % at 15.5 µM; actives 41% (n = 2,300);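 also: coupled to thioredoxin reductase with NADPH and selenocystamine and DMSO as substrate; 0% = vehicle only and 100% = full effect of reference inhibitor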
An asterisk follows results filed as active; / = not tested or not shown. Rule as the data show it, unless noted: active = inhibition above about 4.5%; inactive = the rest.

SMILES | ARFGAP1 inhibitor | MsrA inh | MsrA act | ASAP1 inh | MsrA inh confirm
COCCCNC(=O)C(=O)N/N=C/c1cc2c(cc1Br)OCO2 | 1 | 5.0* | -3 | -9 | 3
N#CN1C2CCC1CC(O)(c1ccccc1)C2 (configuration not stated) | / | / | 0 | / | /
CCOC(=O)CSC1=C(C#N)C(=O)NC(c2ccc(OC)cc2)S1 (configuration not stated) | 4 | 6.6* | -1 | 7 | 6.3*
C=CCn1cccc(C(=O)Nc2ccc(OC)cc2)c1=O | -9 | 1 | -4 | -19 | /
CCN1C(=O)[C@H]2[C@@H](c3ccc(C(F)(F)F)cc3)N[C@]3(CCCN(Cc4ccco4)C3=O)[C@H]2C1=O | -4 | -1 | -6 | 1 | /
COc1ccc(C(=O)OCC(=O)c2ccc3c(c2)NC(=O)CO3)cc1S(=O)(=O)N1CCOCC1 | -5 | 1 | -1 | 4 | /
CCCCn1c(N)c(N(CC(C)C)C(=O)CCNC(=O)c2ccc(Br)cc2)c(=O)[nH]c1=O | 14 | -2 | -2 | -1 | /
CCC(=O)Nc1ccc2c(c1)C(=O)c1ccccc1C2=O | 3 | 0 | 0 | 14 | /
COc1ccc(C=NNc2nc3c([nH]2)c(=O)n(C)c(=O)n3C)cc1 | -7 | 5.5* | -3 | 1 | 3
CSCCC(C(=O)NC(C)(C)C)n1c(-c2ccc(C)cc2)nc2ccccc21 (configuration not stated) | 2 | 0 | / | -6 | /
COc1ccc(/C=N/NC(=O)c2cc(-c3ccccc3)nc3ccccc23)c(OC)c1 | 7 | 5.4* | -6 | 10 | 4
OCC1(Cc2ccccc2)CCN(Cc2ccc(C(F)(F)F)cc2)CC1 | 8 | 2 | -1 | 13 | /
O=C1CCC(C(=O)Nc2ccccc2N2CCOCC2)=NN1 | -4 | 0 | -12 | -6 | /
CCOc1ccc(-c2nnc(-c3ccncc3)o2)cc1OCC | 2 | 4.9* | -4 | 8 | 2
CCN1C(=O)/C(=C\N(C)C)NC1=S | -5 | 5.0* | -7 | -9 | 3
COc1ccc(Nc2nc3cc(C)ccc3cc2C#N)cc1 | -1 | 8.7* | -4 | -7 | 6.9*
COc1ccc(C(C#N)N2CCOCC2)cc1 (configuration not stated) | -9 | 0 | -1 | 3 | /
Clc1cccc(Cl)c1/C=N/Nc1c(Cl)cncc1Cl | -1 | 0 | -13 | -12 | /
Cc1ccc(-c2nc3ccccc3n2C)o1 | -6 | -1 | -1 | 3 | /
CC(C)NC(=O)/C(C#N)=C/c1ccc2c(c1)OCCO2 | -12 | 6.3* | -9 | 8 | 4
COc1ccc2c(c1OC)C(=O)OC2CC(=O)c1ccc(O)cc1 (configuration not stated) | -1 | 3 | 0 | -3 | /
N#C/C(=C\C=C\c1ccccc1)C(=O)N1CCCC1 | 2 | 4.8* | -3 | 8 | 4.8*
CCOc1ccccc1-c1cc(C(=O)N/N=C/c2ccc(O)c(OC)c2)c2ccccc2n1 | -1 | 4.9* | -7 | 5 | 2
Cc1cc(C)nc(NC(=NCCc2c[nH]c3ccccc23)NC(=O)Nc2cccc([N+](=O)[O-])c2)n1 | -3 | 1 | -1 | -5 | /
O=C(NC(=S)NNC(=O)c1cc2ccccc2cc1O)c1ccco1 | 0 | 6.5* | -8 | 1 | 4
SMILES | ARFGAP1 inhibitor | MsrA inh | MsrA act | ASAP1 inh | MsrA inh confirm
COc1cc(/C=N/Nc2nc3ccccc3[nH]2)cc(OC)c1O | 5 | 5.1* | -7 | 19 | 4.7*
C=C(C)c1cccc(C(C)(C)NC(=O)NNC(=O)c2ccccc2O)c1 | 6 | 0 | -3 | -3 | /
CCCCCCCCN1C(=O)N(Cc2ccc(OC)cc2)S(=O)(=O)c2ccc(F)cc21 | 4 | 2 | / | 12 | /
O=Cc1cn(-c2ccccc2)nc1-c1ccccc1 | -5 | 14* | 1 | -2 | 11*
O=c1c2cc(Cl)ccc2oc2nc3n(c(=O)c12)CCCS3 | -6 | 8.9* | -2 | 7 | 5
O=C(NNC(=S)NC(=O)c1ccco1)c1ccc(NC(=O)c2ccccc2)cc1 | -9 | 5.2* | 0 | 16 | 3
Cc1noc(/C=C/c2cccnc2)c1[N+](=O)[O-] | 10 | 5.3* | -10 | 12 | 3
COc1ccc(N2C(=O)/C(=C/N(C)C)NC2=S)cc1 | 8 | 7.3* | -4 | -8 | 5.8*
C=C(C)CNC(=S)N/N=C/c1ccc(N2CCOCC2)cc1 | -1 | 6.1* | -6 | 20 | 5.1*
Cc1ccc(/C=C/C(=O)Nc2nccs2)o1 | 0 | 5.5* | -5 | -6 | 7.8*
Cc1ccsc1/C=N/NC(=O)c1ccc(Cn2cc(Br)cn2)o1 | 2 | 4.7* | -2 | -11 | 4
COC(=O)c1ccccc1NC(=O)CN1CCC(n2nnc3cc(C(F)(F)F)ccc32)CC1 | 9 | -1 | -5 | 5 | /
Cc1cccc(C)c1-n1cccc1/C=C1/C(=N)N2C(=NC1=O)SN=C2S(C)(=O)=O | -15 | 7.4* | -8 | -6 | 5.8*
Cc1c(O)ccc(C(=O)COc2ccccc2F)c1O | 8 | 4.8* | -12 | 10 | 3
COc1ccc2[nH]c3c(c2c1)CCN1C(=O)C(CC(=O)NC(C)(C)C)C[C@H](C(=O)N(C(C)C)C(C)C)[C@@]31C (some centres not stated) | -3 | 2 | -5 | 6 | /
CC(=O)COc1ccc2oc(=O)cc(-c3cc4ccccc4o3)c2c1 | -7 | 13* | -3 | 7 | 12*
Nc1nc2c(ncn2C2CCCC2)c(=O)[nH]1 | 5 | 0 | -2 | 15 | /
Cc1ccccc1S(=O)(=O)N1[C@@H](c2ccc(Cl)cc2)C(C(=O)O)=CC[C@H]1c1ccc(Cl)cc1 | -17 | -1 | -10 | -14 | /
CCc1ccc(/C=C2\SC(N3CCCC3)=NC2=O)cc1 | -6 | 4.8* | -5 | -18 | 3
CCc1nc2ccc(C(=O)NCc3ccc(OC)cc3)cn2c1N(C)C(=O)Cc1ccccc1 | -1 | 0 | 4 | -3 | /
O=C(N/N=C\C=C\c1ccc2c(c1)OCO2)C1COc2cc3ccccc3cc2O1 (configuration not stated) | -5 | -1 | -6 | 8 | /
CCC(=O)/C=C1/Sc2ccccc2N1CC | -6 | 8.2* | -9 | -4 | 4
CC(OC(=O)CCNS(=O)(=O)c1ccccc1)C(=O)Nc1ccc(S(=O)(=O)N2CCCCC2)cc1 (configuration not stated) | 10 | 0 | -2 | 3 | /
O=C(NCc1ccccc1)/C(=C\c1ccc(O)cc1)NC(=O)c1ccco1 | 8 | 4.8* | -5 | -2 | 1
CC1=NN(c2ccccc2)C(=O)C1=Cc1ccccc1 | -12 | 3 | -2 | -2 | /
Cc1ccc(Nc2n[nH]c(C)c2[N+](=O)[O-])c(C)c1 | 11 | 10* | 0 | 0 | 9.1*
Nc1ccccc1Nc1ccc([N+](=O)[O-])cc1[N+](=O)[O-] | 9 | 17* | -4 | -13 | 9.4*
O=C(Nc1nccs1)c1cnc2sccn2c1=O | 2 | 5.8* | -10 | -5 | 5.7*

Compound activity from PubChem BioAssay.
